Source: PubChem BioAssay (The Scripps Research Institute Molecular Screening Center)
In the library only some 3% were active in any assay of this set; here they are far more common.
HTR1E antagonist = blocks the human 5-HT1E serotonin receptor; 0.99% of 65,000 active; P28566; CHO 5-HT1E Ga15 NFAT-bla reporter, FRET, antagonist; inhibition, % at 6 µM; AID 571;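 active means inhibition above a set limit, the mean inhibition across every tested compound plus 3 SD, cut at about 29% in these data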;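 further: signal is the 460 over 535 nm emission ratio of beta-lactamase substrate; 0% = agonist plus DMSO wells and 100% = wells without agonist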
HTR1A agonist = 5-HT1a (human) receptor agonism; P08908; 0.56% of 65,000 active; activation, % at 10 µM; CHO 5-HT1a Ga15 NFAT-bla reporter, FRET ratio; 0% basal, 100% maximal reference agonist; AID 567;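 active means activation above the screen-wide mean activation plus 3 SD, cut at about 19% in these data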;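 further: 0% = DMSO wells and 100% = 5-CT at EC100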
HTR1E agonist = agonists of human 5-HT1E serotonin receptor | CHO 5-HT1E Ga15 NFAT-bla reporter, FRET; 0% DMSO wells, 100% control agonist wells | activation, % at 6 µM | 0.69% of 65,000 active | AID 574;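 active means activation above a set limit, the screen-wide mean activation plus 3 SD, cut at about 8.5% in these data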;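 further: 100% = positive control agonist at 1 µM giving full maximal response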
S1P1 ag-PAM = activates or potentiates agonism at human S1P1 receptor; 0.57% of 56,000 active; P21453; activation, % at 9.5 µM; S1P1 CRE-bla cells, forskolin, beta-lactamase FRET, potentiator mode; S1P1 agonist co-added at EC20, 2 nM; 100% = saturating reference agonist, 0% = basal;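 active means activation above a cutoff set at the mean activation of all tested compounds plus 3 SD, cut at about 54% in these data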;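 further: forskolin at 4 µM as EC80 and the EC20 agonist is SEW2871; 100% = SEW2871 at its EC100 plus forskolin at EC80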
S1P3 ag = agonists of human S1P3 receptor; Q99500; S1P3 NFAT-BLA reporter cells, agonism, FRET ratio; relative to 1 µM S1P, basal subtracted; activation, % at 4.5 µM; 0.1% of 60,000 active; AID 373;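 active means activation above the screen-wide mean plus 3 SD, cut at about 4.5% in these data, passing the limit was not always enough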
Target sequence (Q99500 whole entry, looked up): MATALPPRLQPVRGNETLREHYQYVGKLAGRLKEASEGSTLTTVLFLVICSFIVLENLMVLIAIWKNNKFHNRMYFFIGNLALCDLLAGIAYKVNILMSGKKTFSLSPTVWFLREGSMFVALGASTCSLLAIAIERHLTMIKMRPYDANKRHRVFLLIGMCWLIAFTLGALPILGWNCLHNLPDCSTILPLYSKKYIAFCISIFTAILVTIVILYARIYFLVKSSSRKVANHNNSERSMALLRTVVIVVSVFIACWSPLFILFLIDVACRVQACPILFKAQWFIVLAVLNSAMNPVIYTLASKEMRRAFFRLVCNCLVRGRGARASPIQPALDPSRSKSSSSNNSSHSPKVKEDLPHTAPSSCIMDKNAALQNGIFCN
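Measure – % activation relative to 1 µM S1P (100%), per plate · System – stable CHO line with human S1P3, Gα16, NFAT-BLA reporter · Timing – cells plated overnight, compound 4 h 37 °C, substrate 2 h RT · Technique – fluorescent BLA substrate, ex 405 nm, em 460/535 nm ratio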
5-HT1A blocker = antagonists of human 5-HT1a serotonin receptor | P08908 | CHO 5-HT1a Ga15 NFAT-bla reporter, antagonist mode | inhibition, % at 10 µM | 0.68% of 62,000 active | AID 612;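 active means inhibition above the mean of all tested compounds plus 3 SD, cut at about 43% in these data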;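 further: receptor stimulated by 5-CT agonist at 100 nM near EC80; beta-lactamase reporter measured by ratiometric fluorescence of a cleavable substrate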
* = called active by the depositor; . = no result shown.

SMILES	HTR1E antagonist	HTR1A agonist	HTR1E agonist	S1P1 ag-PAM	S1P3 ag	5-HT1A blocker
OCC#CCSc1nnc(-c2ccncc2)o1	-3	-2	1	-6	-2	-1
N#Cc1nc(-c2ccccc2Cl)oc1N1CCCCC1	33*	-1	0	-15	-4	.
COc1ccc(OC)c(C2CC(=O)c3c([nH]c(C(=O)OC(C)C)c3C)C2)c1 (centres undefined)	87*	0	-1	-15	-1	71*
Cc1noc(C)c1CSc1nnc2n(-c3ccccc3)c(=O)c3ccccc3n12	-2	1	0	-3	0	-12
COC(=O)C1=C(C)N(c2ccc(Cl)c(Cl)c2)C(=O)C1	-14	0	0	.	-1	2
O=C(c1cccs1)N(Cc1ccco1)Cc1cc2ccccc2[nH]c1=O	-8	51*	1	-37	0	-1
O=C(Cn1c(C(=O)N2CCc3ccccc3C2)cc2sccc21)c1ccccc1	2	-3	0	3	-2	44*
CCn1nnc(-c2ccccc2NC(=O)c2ccc(-n3cnnn3)cc2)n1	9	0	1	-14	-1	4
CCOCCCNC(=O)Cn1cc2c(n1)CCCC2	-7	36*	-1	-24	0	15
COc1ccc(Oc2ccc(S(=O)(=O)N3CCCCC3)cc2S(=O)(=O)N2CCCCC2)cc1	11	0	0	.	.	-26
COCCn1c(=O)c2c(nc3n2CCN3c2ccc(C)cc2)n(C)c1=O	4	-1	0	4	0	-6
O=C(Nc1nnc(C2CC2)o1)c1ccc(S(=O)(=O)N2CCCc3ccccc32)cc1	1	-2	0	-4	-1	0
Cc1cc(C)nc(-n2nc(C)c(Sc3ccc(F)cc3)c2N)n1	-1	11	0	-74	60*	-12
Cc1nnc(SCC(=O)Nc2sccc2C(N)=O)n1Cc1ccccc1	-4	-1	1	-2	1	-9
O=C1CC(N2CCN(c3cccc(C(F)(F)F)c3)CC2)C(=O)N1c1ccccc1F (centres undefined)	1	-2	1	-5	-1	-7
COc1cc2[nH]c3c(N4CCN(c5ccc(Cl)cc5)CC4)ncnc3c2cc1OC	7	2	2	2	-2	-8
COc1nc(NCCc2ccc(OC)c(OC)c2)nc(OC)n1	-5	1	0	-10	-2	12
CC(C)Oc1ccccc1C1CC(=O)Nc2cc3c(cc21)OCCO3 (centres undefined)	63*	-5	-1	-24	-2	50*
Cc1c(C(=O)OCC(C)C)[nH]c2c1C(=O)CC(c1ccco1)C2 (centres undefined)	69*	-3	0	13	-2	53*
CC(=O)c1cccc(N=C2NC(=O)C(CO)(CO)S2)c1	-7	1	0	0	-1	.
CC(=O)C(Sc1nc(-c2ccc(F)cc2)nc2c1c(=O)n(C)c(=O)n2C)C(C)=O	97*	2	-1	7	0	6
COC(=O)C1=C(Cn2cnc3ccccc32)NC(=O)NC1c1cc(C)ccc1C (centres undefined)	2	22*	-1	.	-1	-5
N#CCCn1c2ccccc2c2nc3ccccc3nc21	38*	2	0	-54	0	-9
Cc1ccc(-n2nc3c([n+]2[O-])CCc2c-3no[n+]2[O-])cc1	74*	-5	-2	41	-2	73*
CCOC(=O)c1cc(C(O)(C(F)(F)F)C(F)(F)F)c(/N=C/N(C)C)o1	-3	1	-1	.	.	-1
SMILES	HTR1E antagonist	HTR1A agonist	HTR1E agonist	S1P1 ag-PAM	S1P3 ag	5-HT1A blocker
CCn1c(SCC(=O)NC2CCCCC2)nc2c(c1=O)SC(C)C2 (centres undefined)	-3	-1	-1	-2	-1	8
O=S1(=O)Nc2c(ccc3cccnc23)-c2ccccc21	61*	-4	7	118*	-1	74*
N=c1c(C(=O)NCc2ccc(F)cc2)cc2c(=O)n3ccccc3nc2n1CC1CCCO1 (centres undefined)	-15	30*	9.1*	-176	6	-19
CN1/C(=C\C(=O)COc2ccc3c(c2)OCO3)C(C)(C)c2ccccc21	1	-5	14*	29	-1	10
c1ccc2c(c1)oc1c(N3CCN(Cc4ccc5c(c4)OCO5)CC3)ncnc12	-10	63*	0	92*	-1	29
CCn1c(SCC(=O)O)nc2sc3c(c2c1=O)CCC3	-7	0	0	-4	-2	.
O=C(C1CCC(CNc2c(N3CCCCC3)c(=O)c2=O)CC1)N1CCc2ccccc2C1 (centres undefined)	3	-1	-2	-8	0	10
CCc1c(C)nc2cc(-c3ccc(OC)c(OC)c3)nn2c1N1CCCC1	31*	1	0	.	.	15
CC(C)OCCCNC(=O)CCN1C(=O)COc2ccccc21	-104	-1	-1	-12	1	2
CC(NS(=O)(=O)c1ccc(CCC(=O)N2CCN(C)CC2)cc1)c1ccccc1 (centres undefined)	-5	-3	-1	.	0	-5
COc1ccccc1N=c1oc2cc(O)ccc2cc1C(N)=O	-25	45*	19*	-52	2	-92
CN1CCN(c2nc(-c3cccnc3)nc3ccccc23)CC1	-3	1	42*	-51	-1	10
O=C(O)C1CCCCC1C(=O)NCCc1ccncc1 (centres undefined)	0	-4	-1	-20	0	1
Cc1ccc(-n2c(C)cc(C(=O)CSc3nnnn3C)c2C)cc1	-2	-1	0	87*	0	-4
CCNc1nc(C)c2cc(Br)c(=O)n(CC)c2n1	58*	-1	-1	-35	-2	42
c1ccc(-c2nc3nonc3nc2-c2ccccc2)cc1	16	-3	-1	4	6.1*	33
Cc1sc2ncnc(SCC(=O)NC(=O)NCc3ccco3)c2c1C	28	98*	0	-28	0	27
